Experiments:
[1] = target: Glutamate NMDA receptor (Rattus norvegicus) (UniProt P35439+Q00959+Q00960+Q00961+Q62645+Q8VHN2+Q9R1M7); test: Inhibition of N-methyl-D-aspartate glutamate receptor was measured in oocytes expressing cloned rat brain receptor subunits (NR1A/2C); type: cell-based; conditions: Oocyte
Summary of the method: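 Xenopus oocytes expressing cloned rat NR1A/2C subunits, voltage-clamped at -70 mV. Currents were evoked by 1 μM glycine plus 100 μM glutamate. The apparent dissociation constant (Kb) was calculated from current inhibition assuming simple competitive antagonism, and reported with 95% confidence intervals adjusted to the linear scale.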

[2] = target: Glutamate receptor ionotropic, NMDA 1 (Rattus norvegicus, UniProt P35439); test: Antagonism of N-methyl-D-aspartate glutamate receptor 1 sites using [3H]DCKA as a radioligand
[3] = target: Glutamate receptor ionotropic, AMPA (Rattus norvegicus) (UniProt P19491+P19492+P19493+P19490); test: Inhibition of Ionotropic glutamate receptor AMPA-preferring non-NMDA receptors was measured in oocytes expressing rat brain poly(A)+ RNA isolated from the cerebral cortex.; type: cell-based; conditions: Oocyte
[4] = Selectivity index measured as the kb ratio of AMPA to that of NMDA.
Summary of the method: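 Steady-state selectivity index: Kb at AMPA receptors (rat cortex poly(A)+ RNA oocytes, 10 μM AMPA) divided by Kb at NR1A/2C NMDA receptors (1 μM glycine, 100 μM glutamate), both from oocyte current inhibition at -70 mV.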

## O=c1cc(O)c2c([nH]c1=O)C[C@H](Cl)[C@@H](Cl)C2
[1]
  Kb: 42 nM
[2]
  IC50: 130 nM
[3]
  Kb: 780 nM
[4]
  Selectivity index: 19

## O=c1cc(O)c2c([nH]c1=O)CCCC2
[1]
  Kb: 740 nM
[3]
  Kb: 23000 nM
[4]
  Selectivity index: 31

## O=c1cc(O)c2c([nH]c1=O)C1CCC2C1 (stereo unspecified)
[1]
  Kb: 2800 nM
[4]
  Selectivity index: 75

## CCC1c2c(O)cc(=O)c(=O)[nH]c2C[C@H](Cl)[C@H]1Cl (stereo partly specified)
[1]
  Kb: 2.8 nM
[3]
  Kb: 720 nM
[4]
  Selectivity index: 260

## CC1Cc2[nH]c(=O)c(=O)cc(O)c2CC1C (stereo unspecified)
[1]
  Kb: 120 nM
[3]
  Kb: 5300 nM
[4]
  Selectivity index: 44

## O=c1cc(O)c2c([nH]c1=O)C1CCC2CC1
[1]
  Kb: 260 nM
[3]
  Kb: 79000 nM
[4]
  Selectivity index: 300

## CC1c2c(O)cc(=O)c(=O)[nH]c2C[C@H](Cl)[C@H]1Cl (stereo partly specified)
[1]
  Kb: 4.1 nM
[3]
  Kb: 510 nM
[4]
  Selectivity index: 120
